Results as given in ChEMBL document CHEMBL1131936, “Structure-activity relationships of a series of benzothiophene-derived NPY Y1 antagonists: optimization of the C-2 side chain” (Bioorg Med Chem Lett, 1999).

target: T1, Neuropeptide Y receptor type 1 (Homo sapiens, UniProt P25929); assay: Ability to displace [125I]pPYY from AV12 cell line stably transfected with cloned human neuropeptide Y receptor type 1.; assay type: cell-based
T1 sequence (P25929 whole entry): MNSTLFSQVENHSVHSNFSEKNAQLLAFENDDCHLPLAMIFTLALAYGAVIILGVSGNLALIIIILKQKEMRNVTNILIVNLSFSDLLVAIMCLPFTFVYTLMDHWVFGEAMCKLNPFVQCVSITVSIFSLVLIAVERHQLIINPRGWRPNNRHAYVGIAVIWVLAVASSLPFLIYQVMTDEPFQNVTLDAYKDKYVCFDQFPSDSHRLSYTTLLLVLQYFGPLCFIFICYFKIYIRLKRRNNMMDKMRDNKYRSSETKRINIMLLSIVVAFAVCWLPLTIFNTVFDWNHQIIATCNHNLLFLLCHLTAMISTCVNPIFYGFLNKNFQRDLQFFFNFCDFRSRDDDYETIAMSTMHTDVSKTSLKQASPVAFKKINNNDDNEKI
Summary of the method: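 Membranes prepared from AV12 cells stably transfected with the human Y1 receptor; test compound displacement of 125I-porcine PYY binding measured, method as previously reported. Ki reported in μM.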

Point of comparison: CN(C)C1CCN(CCc2c(C(O)c3ccc(Cl)cc3Cl)sc3ccccc23)CC1 (stereo unspecified), Ki 3.8 µM. Against it:
- CN(C)C1CCN(CCc2c(C(=O)Nc3ccc(Cl)cc3Cl)sc3ccccc23)CC1 — 1.7-fold lower, 2.3 µM
- Cc1ccc(OCc2sc3ccccc3c2CCN2CCC(N(C)C)CC2)c(Br)c1 — 49-fold lower, 0.078 µM
- Cc1cc(C)c(OCc2sc3ccccc3c2CCN2CCC(N(C)C)CC2)c(C)c1 — 1.6-fold lower, 2.42 µM
- Cc1cc(Br)ccc1OCc1sc2ccccc2c1CCN1CCC(N(C)C)CC1 — 9-fold lower, 0.42 µM
- Clc1ccc(OCc2sc3ccccc3c2CCN2CCCCC2)cc1 — 2-fold lower, 1.9 µM
- CN(C)C1CCN(CCc2c(COc3ccccc3)sc3ccccc23)CC1 — 3-fold lower, 1.26 µM
- CN(C)C1CCN(CCc2c(COc3ccc(Br)cc3CO)sc3ccccc23)CC1 — 250-fold lower, 0.015 µM
- CN(C)C1CCN(CCc2c(CO)sc3ccccc23)CC1 — 23-fold higher, 88 µM
- Clc1ccc(OCc2sc3ccccc3c2CCCN2CCCCC2)cc1 — within 1.5-fold, 2.6 µM
- CN(C)C1CCN(CCc2c(COc3ccc(Br)cc3Br)sc3ccccc23)CC1 — 32-fold lower, 0.12 µM
- CN(C)C1CCN(CCc2c(C(Oc3ccc(Cl)cc3Cl)c3ccccc3)sc3ccccc23)CC1 (stereo unspecified) — 1.5-fold higher, 5.8 µM
- CN(C)C1CCN(CCc2c(Cc3ccc(Cl)cc3Cl)sc3ccccc23)CC1 — within 1.5-fold, 4.2 µM
- CC(Oc1ccc(Cl)cc1Cl)c1sc2ccccc2c1CCN1CCC(N(C)C)CC1 (stereo unspecified) — 2.2-fold lower, 1.7 µM
- CC(CN1CCC(N(C)C)CC1)c1c(COc2ccc(Cl)cc2Cl)sc2ccccc12 (stereo unspecified) — 5.5-fold lower, 0.69 µM
- Cc1ccccc1OCc1sc2ccccc2c1CCN1CCC(N(C)C)CC1 — 9-fold lower, 0.42 µM
- CN(C)C1CCN(CCc2c(CCOc3ccc(Cl)cc3Cl)sc3ccccc23)CC1 — within 1.5-fold, 2.8 µM
- CN(C)C1CCN(CCc2c(C(C)(C)Oc3ccc(Cl)cc3Cl)sc3ccccc23)CC1 — 3.2-fold higher, 12 µM
- CN(C)C1CCN(CCc2c(COc3ccc(C#N)cc3Br)sc3ccccc23)CC1 — 10-fold lower, 0.38 µM
- CN(C)C1CCN(CCc2c(/C=N/c3ccc(Cl)cc3Cl)sc3ccccc23)CC1 — 3.3-fold higher, 12.6 µM
- CN(C)C1CCN(CCc2c(/C=C/c3ccc(Cl)cc3Cl)sc3ccccc23)CC1 — 3.3-fold higher, 12.4 µM
- COC(c1ccc(Cl)cc1Cl)c1sc2ccccc2c1CCN1CCC(N(C)C)CC1 (stereo unspecified) — within 1.5-fold, 4 µM
- CN(C)C1CCN(CCc2c(COc3ccccc3CO)sc3ccccc23)CC1 — 8.4-fold lower, 0.45 µM
- CN(C)C1CCN(CCc2c(COc3ccc(Cl)cc3)sc3ccccc23)CC1 — 12-fold lower, 0.31 µM
- Cc1ccc(OCc2sc3ccccc3c2CCN2CCC(N(C)C)CC2)c(C(C)(C)C)c1 — within 1.5-fold, 2.83 µM
- CN(C)C1CCN(CCc2c(COc3ccc(Br)cc3C#N)sc3ccccc23)CC1 — 290-fold lower, 0.013 µM
- CN(C)C1CCN(CCc2c(COc3ccccc3C=O)sc3ccccc23)CC1 — within 1.5-fold, 2.76 µM
- CN(C)Cc1cc(Br)ccc1OCc1sc2ccccc2c1CCN1CCC(N(C)C)CC1 — 1.6-fold lower, 2.43 µM
- CN(C)C1CCN(CCc2c(/C=N/Nc3ccc(Cl)cc3Cl)sc3ccccc23)CC1 — within 1.5-fold, 4.5 µM
- CN(C)C1CCN(CCc2c(COc3ccc(-c4ccccc4)cc3)sc3ccccc23)CC1 — within 1.5-fold, 3.7 µM
- CNCc1cc(Br)ccc1OCc1sc2ccccc2c1CCN1CCC(N(C)C)CC1 — 5.8-fold lower, 0.66 µM
- CN(C)C1CCN(CCc2c(COc3ccc(CO)cc3Br)sc3ccccc23)CC1 — 20-fold lower, 0.19 µM
- CN(C)C1CCN(CCc2c(-c3ccc(Cl)cc3Cl)sc3ccccc23)CC1 — 1.7-fold higher, 6.5 µM
- CN(C)C1CCN(CCc2c(C(=O)c3ccc(Cl)cc3Cl)sc3ccccc23)CC1 — within 1.5-fold, 5.6 µM
- CN(C)C1CCN(CCc2c(C#Cc3ccc(Cl)cc3Cl)sc3ccccc23)CC1 — 2.1-fold higher, 7.9 µM
- C=CCc1ccccc1OCc1sc2ccccc2c1CCN1CCC(N(C)C)CC1 — 3.9-fold lower, 0.98 µM
- Cc1ccc(OCc2sc3ccccc3c2CCN2CCC(N(C)C)CC2)c(C)c1 — 32-fold lower, 0.12 µM
- CN(C)C1CCN(CCc2c(COc3ccc(Br)cc3C(N)=O)sc3ccccc23)CC1 — 22-fold lower, 0.172 µM
- CN(C)C1CCN(CCc2c(COc3ccc(C(F)(F)F)cc3)sc3ccccc23)CC1 — 5.1-fold lower, 0.74 µM
- CN(C)C1CCN(CCc2c(COc3ccc(Cl)cc3Cl)sc3ccccc23)CC1 — 27-fold lower, 0.14 µM
- COCc1cc(Br)ccc1OCc1sc2ccccc2c1CCN1CCC(N(C)C)CC1 — 350-fold lower, 0.011 µM
- Clc1ccc(OCc2sc3ccccc3c2CN2CCCCC2)cc1 — 2.9-fold higher, 11.1 µM
- CN(C)C1CCN(CCc2c(COc3c(Br)cc(Br)cc3Br)sc3ccccc23)CC1 — within 1.5-fold, 3.6 µM
- CN(C)C1CCN(CCc2c(COc3ccc(Br)cc3C(F)(F)F)sc3ccccc23)CC1 — 5.3-fold lower, 0.72 µM
- CN(C)C1CCN(CCc2c(COc3ccccc3I)sc3ccccc23)CC1 — 10-fold lower, 0.38 µM
- CN(C)C1CCN(CCc2c(COc3ccc(Br)cc3)sc3ccccc23)CC1 — 24-fold lower, 0.16 µM
- CN(C)C1CCN(CCc2c(COc3ccccc3Br)sc3ccccc23)CC1 — 8.4-fold lower, 0.45 µM
- CN(C)C1CCN(CCc2c(CNc3ccc(Cl)cc3Cl)sc3ccccc23)CC1 — 2.2-fold lower, 1.7 µM
- Cc1ccc(OCc2sc3ccccc3c2CCN2CCC(N(C)C)CC2)cc1 — 10-fold lower, 0.37 µM

target: T1, Neuropeptide Y receptor type 1; assay: Functional Neuropeptide Y receptor type 1 antagonism was evaluated by its ability to reverse NPY induced inhibition of forskolin-stimulated cyclic AMP production in SK-N-MC cells; assay type: cell-based
Summary of the method: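 SK-N-MC cells; forskolin-stimulated cyclic AMP production inhibited by NPY, and test compound reversal of this inhibition measured. Ki derived, n = 2–3 determinations.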

Point of comparison: CN(C)C1CCN(CCc2c(COc3ccc(Cl)cc3Cl)sc3ccccc23)CC1, Ki 4.7 µM. Against it:
- CN(C)C1CCN(CCc2c(COc3ccc(Br)cc3CO)sc3ccccc23)CC1 — 3.9-fold lower, 1.2 µM
